{
  "source": "paper PMC3578163",
  "about": "(Chemical research in toxicology, 2013)",
  "key": {"hpol ι^26–446": {"molecular_target": "T1, hpol ι^26–446 (Homo sapiens, UniProt Q9UNA4)", "T1 sequence (Q9UNA4 26-446)": "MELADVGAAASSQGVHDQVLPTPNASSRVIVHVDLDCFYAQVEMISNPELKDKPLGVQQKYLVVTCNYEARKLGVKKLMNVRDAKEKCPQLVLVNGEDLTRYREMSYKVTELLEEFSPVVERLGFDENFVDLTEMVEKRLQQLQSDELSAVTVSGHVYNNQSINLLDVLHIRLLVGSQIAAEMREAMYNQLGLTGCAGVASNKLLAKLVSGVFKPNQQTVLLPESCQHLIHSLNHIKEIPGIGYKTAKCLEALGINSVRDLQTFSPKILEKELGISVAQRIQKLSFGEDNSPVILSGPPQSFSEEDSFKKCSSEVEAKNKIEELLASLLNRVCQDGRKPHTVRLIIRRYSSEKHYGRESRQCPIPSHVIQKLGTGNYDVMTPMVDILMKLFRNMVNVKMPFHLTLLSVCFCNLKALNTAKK", "experiment": "steady-state single-nucleotide", "format": "biochemical", "details": "for kcat: dCTP insertion", "in_short": "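Single dCTP insertion on a FAM-labelled primer-template: 5 nM enzyme, 100 nM DNA. Started with dCTP (10 concentrations, 1–1500 μM) plus 2 mM Mg²⁺. MK886 at 20 nM, 50 nM, 1 μM or 10 μM, or DMSO. Time points quenched with 95% formamide/20 mM EDTA; products resolved on 16% acrylamide/7 M urea gels. Velocities fitted to Michaelis–Menten; kcat and KM taken after enzyme correction.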"}, "[1]": {"system": "peroxisome proliferator activated receptor alpha (PPARα)", "details": "FLAP-independent inhibition of PPARα; cited from earlier work"}, "hpol κ^19–526": {"molecular_target": "T2, hpol κ^19–526 (Homo sapiens, UniProt Q9UBT6)", "T2 sequence (Q9UBT6 19-526)": "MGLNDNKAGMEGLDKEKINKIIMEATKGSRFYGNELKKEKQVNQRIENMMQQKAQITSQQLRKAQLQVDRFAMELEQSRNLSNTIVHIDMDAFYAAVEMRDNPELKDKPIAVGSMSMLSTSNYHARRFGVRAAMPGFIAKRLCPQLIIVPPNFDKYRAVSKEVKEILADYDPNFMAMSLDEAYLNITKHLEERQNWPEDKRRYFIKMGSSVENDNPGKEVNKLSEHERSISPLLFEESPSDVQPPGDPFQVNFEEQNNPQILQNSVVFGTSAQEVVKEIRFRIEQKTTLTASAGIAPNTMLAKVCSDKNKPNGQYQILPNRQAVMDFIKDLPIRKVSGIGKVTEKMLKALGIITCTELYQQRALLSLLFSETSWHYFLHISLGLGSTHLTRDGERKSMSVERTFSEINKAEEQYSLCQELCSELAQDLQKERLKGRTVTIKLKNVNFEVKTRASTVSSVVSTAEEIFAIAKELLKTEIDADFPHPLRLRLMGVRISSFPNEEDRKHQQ", "experiment": "polymerase-catalyzed primer extension", "format": "biochemical", "details": "read-out: IC50 for inhibition of DNA polymerase activity; five-minute time point; all four dNTPs 0.25 mM, MgCl2 5 mM; 20 nM enzyme, 200 nM DNA, 37 °C"}},
  "data": [
    {"smiles": "CC(C)c1ccc2c(c1)c(SC(C)(C)C)c(CC(C)(C)C(=O)O)n2Cc1ccc(Cl)cc1", "note": "[MK886, 3-[1-(4-chlorobenzyl)-3-t-butyl-thio-5-isoproylindol-2-yl]-2,2-dimethylpropanoic acid]", "values": [
      {"measurement": "kcat", "setting": "hpol ι^26–446; 0.02 μM MK886", "result": "0.0233 ± 0.0017", "unit": "s⁻¹"},
      {"measurement": "Fold decrease in kcat/KM,dNTP", "setting": "hpol ι^26–446; 0.02 μM MK886 vs no inhibitor", "result": 1.5},
      {"measurement": "kcat", "setting": "hpol ι^26–446; 0.05 μM MK886", "result": "0.02 ± 0.0017", "unit": "s⁻¹"},
      {"measurement": "Fold decrease in kcat/KM,dNTP", "setting": "hpol ι^26–446; 0.05 μM MK886 vs no inhibitor", "result": 2.1},
      {"measurement": "kcat", "setting": "hpol ι^26–446; 1 μM MK886", "result": "0.0267 ± 0.0017", "unit": "s⁻¹"},
      {"measurement": "Fold decrease in kcat/KM,dNTP", "setting": "hpol ι^26–446; 1 μM MK886 vs no inhibitor", "result": 2.1},
      {"measurement": "kcat", "setting": "hpol ι^26–446; 10 μM MK886", "result": "0.025 ± 0.0017", "unit": "s⁻¹"},
      {"measurement": "Fold decrease in kcat/KM,dNTP", "setting": "hpol ι^26–446; 10 μM MK886 vs no inhibitor", "result": 2.8},
      {"measurement": "mechanism of inhibition of DNA polymerase activity", "setting": "hpol ι^26–446; single-nucleotide insertion, kcat and Km,dNTP both altered", "result": "mixed-model of inhibition"},
      {"measurement": "concentration at which apoptosis is induced", "setting": "[1]", "result": "above 10 μM"},
      {"measurement": "IC50", "setting": "hpol κ^19–526", "result": "63.8 ± 1.7", "unit": "µM"}
    ]}
  ]
}
